# Measurements reported in ChEMBL document CHEMBL5356937, “Dual FLT3/haspin kinase inhibitor based on 3H-pyrazolo[4,3-f]quinoline scaffold with activities against acute myeloid leukemia” (RSC Med Chem, 2023).
# Active and inactive are the calls of the source. The rule behind the calls is not given here.
# Biological target: T1, Serine/threonine-protein kinase haspin (Homo sapiens) (UniProt Q8TF76)
# T1 sequence (whole entry): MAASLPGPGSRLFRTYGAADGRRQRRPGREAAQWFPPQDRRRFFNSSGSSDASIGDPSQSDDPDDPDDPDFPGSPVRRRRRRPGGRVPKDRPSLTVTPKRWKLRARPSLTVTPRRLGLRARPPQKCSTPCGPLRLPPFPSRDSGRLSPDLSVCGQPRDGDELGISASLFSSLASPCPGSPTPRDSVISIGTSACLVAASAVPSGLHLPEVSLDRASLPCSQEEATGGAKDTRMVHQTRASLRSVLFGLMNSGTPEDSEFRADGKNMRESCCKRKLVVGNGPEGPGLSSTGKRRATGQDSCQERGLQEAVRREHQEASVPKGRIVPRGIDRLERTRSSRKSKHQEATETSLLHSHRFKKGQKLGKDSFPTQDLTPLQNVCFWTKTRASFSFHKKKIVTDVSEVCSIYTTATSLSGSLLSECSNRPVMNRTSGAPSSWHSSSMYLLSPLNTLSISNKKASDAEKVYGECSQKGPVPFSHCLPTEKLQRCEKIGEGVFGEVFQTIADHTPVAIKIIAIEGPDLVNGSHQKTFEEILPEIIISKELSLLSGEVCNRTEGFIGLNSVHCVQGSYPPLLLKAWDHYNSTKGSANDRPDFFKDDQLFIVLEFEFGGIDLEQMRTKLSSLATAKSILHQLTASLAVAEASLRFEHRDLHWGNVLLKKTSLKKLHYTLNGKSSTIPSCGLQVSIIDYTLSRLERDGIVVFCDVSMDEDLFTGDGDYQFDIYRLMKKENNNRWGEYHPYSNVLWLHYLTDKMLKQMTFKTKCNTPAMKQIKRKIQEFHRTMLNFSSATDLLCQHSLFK
# Assay: Inhibition of haspin (unknown origin) at 50 nM by ADP Glo kinase assay relative to control
# Conditions: not given
# Summary of the method: (§1)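 In-house ADP-Glo assay: 9 ng/µL kinase, 10 µM ATP, 20 µM peptide substrate, 50 nM inhibitor in 25 mM MOPS pH 7.2, 12.5 mM β-glycerophosphate, 25 mM MgCl2, 2 mM EDTA, 0.2 mM DTT, 40 µg/mL BSA. Incubated 3 h, quenched with GLO reagent 40 min, detection reagent 1 h, luminescence read. Percent inhibition, mean of triplicates.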
row,inhibition [%],SMILES
1,76,O=C(NCc1ncc[nH]1)c1ccc(-c2nc3ccc4[nH]ncc4c3c3c2CCCC3)cc1F
2,41,O=C(NCc1cc[nH]c1)c1ccc(-c2nc3ccc4[nH]ncc4c3c3c2CCCC3)cc1
3,78,O=C(NCCc1ncc[nH]1)c1ccc(-c2nc3ccc4[nH]ncc4c3c3c2CCCC3)cc1
4,39,FC(F)(F)c1n[nH]cc1-c1nc2ccc3[nH]ncc3c2c2c1CCCC2
5,68,O=C(NCc1nccs1)c1ccc(-c2nc3ccc4[nH]ncc4c3c3c2CCCC3)cc1
6,77,O=C(NCc1ncc[nH]1)c1ccc(-c2nc3ccc4[nH]ncc4c3c3c2CCCC3)cc1
7,11,CCc1nc(C(N)=O)c(Nc2ccc(N3CCC(N4CCN(C)CC4)CC3)c(OC)c2)nc1NC1CCOCC1 [GILTERITINIB]
8,53,O=C(NCc1ncc[nH]1)c1ccc(-c2nc3ccc4[nH]ncc4c3c3c2CCCC3)c(F)c1
9,57,O=C(NCc1nnn[nH]1)c1ccc(-c2nc3ccc4[nH]ncc4c3c3c2CCCC3)cc1
10,26,Cn1ccnc1CNC(=O)c1ccc(-c2nc3ccc4[nH]ncc4c3c3c2CCCC3)cc1
11,33,O=C(NCCn1ccnc1)c1ccc(-c2nc3ccc4[nH]ncc4c3c3c2CCCC3)cc1
12,57,O=C(NCc1nnc[nH]1)c1ccc(-c2nc3ccc4[nH]ncc4c3c3c2CCCC3)cc1
13,54,O=C(NCc1c[nH]cn1)c1ccc(-c2nc3ccc4[nH]ncc4c3c3c2CCCC3)cc1
14,97,Cc1c[nH]c(CNC(=O)c2ccc(-c3nc4ccc5[nH]ncc5c4c4c3CCCC4)cc2)n1

# Biological target: Receptor-type tyrosine-protein kinase FLT3 (Homo sapiens) (UniProt P36888)
# Assay: Inhibition of FLT3 (unknown origin) at 50 nM by ADP Glo kinase assay relative to control
# Conditions: not given
# Summary of the method: as §1
row,inhibition [%],SMILES
1,85,O=C(NCc1ncc[nH]1)c1ccc(-c2nc3ccc4[nH]ncc4c3c3c2CCCC3)cc1F
2,46,O=C(NCc1cc[nH]c1)c1ccc(-c2nc3ccc4[nH]ncc4c3c3c2CCCC3)cc1
3,71,O=C(NCCc1ncc[nH]1)c1ccc(-c2nc3ccc4[nH]ncc4c3c3c2CCCC3)cc1
4,81,FC(F)(F)c1n[nH]cc1-c1nc2ccc3[nH]ncc3c2c2c1CCCC2
5,53,O=C(NCc1nccs1)c1ccc(-c2nc3ccc4[nH]ncc4c3c3c2CCCC3)cc1
6,76,O=C(NCc1ncc[nH]1)c1ccc(-c2nc3ccc4[nH]ncc4c3c3c2CCCC3)cc1
7,93,CCc1nc(C(N)=O)c(Nc2ccc(N3CCC(N4CCN(C)CC4)CC3)c(OC)c2)nc1NC1CCOCC1 [GILTERITINIB]
8,88,O=C(NCc1ncc[nH]1)c1ccc(-c2nc3ccc4[nH]ncc4c3c3c2CCCC3)c(F)c1
9,51,O=C(NCc1nnn[nH]1)c1ccc(-c2nc3ccc4[nH]ncc4c3c3c2CCCC3)cc1
10,14,Cn1ccnc1CNC(=O)c1ccc(-c2nc3ccc4[nH]ncc4c3c3c2CCCC3)cc1
11,31,O=C(NCCn1ccnc1)c1ccc(-c2nc3ccc4[nH]ncc4c3c3c2CCCC3)cc1
12,49,O=C(NCc1nnc[nH]1)c1ccc(-c2nc3ccc4[nH]ncc4c3c3c2CCCC3)cc1
13,49,O=C(NCc1c[nH]cn1)c1ccc(-c2nc3ccc4[nH]ncc4c3c3c2CCCC3)cc1
14,94,Cc1c[nH]c(CNC(=O)c2ccc(-c3nc4ccc5[nH]ncc5c4c4c3CCCC4)cc2)n1

# Test system: MOLM-14
# Assay: Anticancer activity against human MOLM-14 cells assessed as cell growth inhibition at 50 nM incubated for 72 hrs by CellTiter-Blue Cell Viability Assay relative to control
# Type: functional
# Conditions: not given
# Summary of the method: (§2)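 Cells plated at 5000/well in RPMI with 10% FBS and penicillin-streptomycin, incubated 24 h at 37 °C, 5% CO2, then exposed to 50 nM compound for 72 h. Viability read by CellTiter-Blue, absorbance at 570 nm 3 h after addition; vehicle and cell-free controls included. Percent growth inhibition given as mean of triplicates.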
row,SMILES,Activity [%]
1,O=C(NCc1ncc[nH]1)c1ccc(-c2nc3ccc4[nH]ncc4c3c3c2CCCC3)cc1F,80
2,O=C(NCc1cc[nH]c1)c1ccc(-c2nc3ccc4[nH]ncc4c3c3c2CCCC3)cc1,39
3,O=C(NCCc1ncc[nH]1)c1ccc(-c2nc3ccc4[nH]ncc4c3c3c2CCCC3)cc1,73
4,FC(F)(F)c1n[nH]cc1-c1nc2ccc3[nH]ncc3c2c2c1CCCC2,90
5,O=C(NCc1nccs1)c1ccc(-c2nc3ccc4[nH]ncc4c3c3c2CCCC3)cc1,55
6,O=C(NCc1ncc[nH]1)c1ccc(-c2nc3ccc4[nH]ncc4c3c3c2CCCC3)cc1,84
7,CCc1nc(C(N)=O)c(Nc2ccc(N3CCC(N4CCN(C)CC4)CC3)c(OC)c2)nc1NC1CCOCC1 [GILTERITINIB],87
8,O=C(NCc1ncc[nH]1)c1ccc(-c2nc3ccc4[nH]ncc4c3c3c2CCCC3)c(F)c1,87
9,O=C(NCc1nnn[nH]1)c1ccc(-c2nc3ccc4[nH]ncc4c3c3c2CCCC3)cc1,50
10,Cn1ccnc1CNC(=O)c1ccc(-c2nc3ccc4[nH]ncc4c3c3c2CCCC3)cc1,21
11,O=C(NCCn1ccnc1)c1ccc(-c2nc3ccc4[nH]ncc4c3c3c2CCCC3)cc1,42
12,O=C(NCc1nnc[nH]1)c1ccc(-c2nc3ccc4[nH]ncc4c3c3c2CCCC3)cc1,48
13,O=C(NCc1c[nH]cn1)c1ccc(-c2nc3ccc4[nH]ncc4c3c3c2CCCC3)cc1,67
14,Cc1c[nH]c(CNC(=O)c2ccc(-c3nc4ccc5[nH]ncc5c4c4c3CCCC4)cc2)n1,96

# Test system: MV4-11
# Assay: Anticancer activity against human MV4-11 cells assessed as cell growth inhibition at 50 nM incubated for 72 hrs by CellTiter-Blue Cell Viability Assay relative to control
# Type: functional
# Conditions: not given
# Summary of the method: as §2
row,SMILES,Activity [%]
1,O=C(NCc1ncc[nH]1)c1ccc(-c2nc3ccc4[nH]ncc4c3c3c2CCCC3)cc1F,82
2,O=C(NCc1cc[nH]c1)c1ccc(-c2nc3ccc4[nH]ncc4c3c3c2CCCC3)cc1,28
3,O=C(NCCc1ncc[nH]1)c1ccc(-c2nc3ccc4[nH]ncc4c3c3c2CCCC3)cc1,69
4,FC(F)(F)c1n[nH]cc1-c1nc2ccc3[nH]ncc3c2c2c1CCCC2,92
5,O=C(NCc1nccs1)c1ccc(-c2nc3ccc4[nH]ncc4c3c3c2CCCC3)cc1,60
6,O=C(NCc1ncc[nH]1)c1ccc(-c2nc3ccc4[nH]ncc4c3c3c2CCCC3)cc1,80
7,CCc1nc(C(N)=O)c(Nc2ccc(N3CCC(N4CCN(C)CC4)CC3)c(OC)c2)nc1NC1CCOCC1 [GILTERITINIB],91
8,O=C(NCc1ncc[nH]1)c1ccc(-c2nc3ccc4[nH]ncc4c3c3c2CCCC3)c(F)c1,79
9,O=C(NCc1nnn[nH]1)c1ccc(-c2nc3ccc4[nH]ncc4c3c3c2CCCC3)cc1,41
10,Cn1ccnc1CNC(=O)c1ccc(-c2nc3ccc4[nH]ncc4c3c3c2CCCC3)cc1,25
11,O=C(NCCn1ccnc1)c1ccc(-c2nc3ccc4[nH]ncc4c3c3c2CCCC3)cc1,35
12,O=C(NCc1nnc[nH]1)c1ccc(-c2nc3ccc4[nH]ncc4c3c3c2CCCC3)cc1,52
13,O=C(NCc1c[nH]cn1)c1ccc(-c2nc3ccc4[nH]ncc4c3c3c2CCCC3)cc1,62
14,Cc1c[nH]c(CNC(=O)c2ccc(-c3nc4ccc5[nH]ncc5c4c4c3CCCC4)cc2)n1,94

# Biological target: Receptor-type tyrosine-protein kinase FLT3 (Homo sapiens, UniProt P36888, ITD)
# Assay: Inhibition of FLT3 ITD mutant (unknown origin)
# Conditions: not given
row,IC50 [nM],SMILES
1,0.121,Cc1c[nH]c(CNC(=O)c2ccc(-c3nc4ccc5[nH]ncc5c4c4c3CCCC4)cc2)n1

# Biological target: Receptor-type tyrosine-protein kinase FLT3 (Homo sapiens, UniProt P36888, D835Y)
# Assay: Inhibition of FLT3 D835Y mutant (unknown origin)
# Conditions: not given
row,IC50 [nM],SMILES
1,0.024,Cc1c[nH]c(CNC(=O)c2ccc(-c3nc4ccc5[nH]ncc5c4c4c3CCCC4)cc2)n1

# Biological target: Receptor-type tyrosine-protein kinase FLT3 (Homo sapiens) (UniProt P36888)
# Assay: Inhibition of FLT3 in human MOLM-14 cells assessed as reduction in phosphorylation of FLT3 at 5 to 100 nM incubated for 2 hrs by immunoblotting
# Type: cell-based
# Conditions: dose 5-100 nM
# Summary of the method: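 MOLM-14 cells exposed to compound at 5, 20 or 100 nM for 2 h, lysed, protein normalized to BSA standard; SDS-PAGE, nitrocellulose transfer, overnight primary antibody, 2 h peroxidase secondary, chemiluminescent detection by CCD. Phospho-FLT3 bands normalized to actin; means of triplicates, SD.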
row,Activity,SMILES
1,Active,Cc1c[nH]c(CNC(=O)c2ccc(-c3nc4ccc5[nH]ncc5c4c4c3CCCC4)cc2)n1

# Test system: MOLM-14
# Assay: Anticancer activity against human MOLM-14 cells assessed as reduction in cell proliferation incubated for 72 hrs CellTiter-Blue Cell Viability Assay
# Type: functional
# Conditions: not given
# Summary of the method: (§3)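 Cells grown in RPMI + 10% FBS + penicillin-streptomycin, seeded 5000 per well, left 24 h at 37 °C, 5% CO2, then given graded compound concentrations for 72 h. CellTiter-Blue viability read as absorbance at 570 nm after 3 h; vehicle and cell-free controls. Nonlinear regression gave GI50; points are means of triplicates, confirmed by two scientists on separate days.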
row,GI50 [nM],SMILES
1,22.4,Cc1c[nH]c(CNC(=O)c2ccc(-c3nc4ccc5[nH]ncc5c4c4c3CCCC4)cc2)n1

# Test system: MOLM-14
# Assay: Anticancer activity against human MOLM-14 cells expressing FLT3 D835Y mutant assessed as reduction in cell proliferation incubated for 72 hrs CellTiter-Blue Cell Viability Assay
# Type: functional
# Conditions: not given
# Summary of the method: as §3
row,GI50 [nM],SMILES
1,4.3,Cc1c[nH]c(CNC(=O)c2ccc(-c3nc4ccc5[nH]ncc5c4c4c3CCCC4)cc2)n1

# Test system: MOLM-14
# Assay: Anticancer activity against human MOLM-14 cells expressing FLT3 F691L mutant assessed as reduction in cell proliferation incubated for 72 hrs CellTiter-Blue Cell Viability Assay
# Type: functional
# Conditions: not given
# Summary of the method: as §3
row,GI50 [nM],SMILES
1,2.2,Cc1c[nH]c(CNC(=O)c2ccc(-c3nc4ccc5[nH]ncc5c4c4c3CCCC4)cc2)n1

# Test system: MV4-11
# Assay: Anticancer activity against human MV4-11 cells assessed as reduction in cell proliferation incubated for 72 hrs CellTiter-Blue Cell Viability Assay
# Type: functional
# Conditions: not given
# Summary of the method: as §3
row,GI50 [nM],SMILES
1,8.9,Cc1c[nH]c(CNC(=O)c2ccc(-c3nc4ccc5[nH]ncc5c4c4c3CCCC4)cc2)n1

# Test system: DNA
# Assay: Binding affinity to DNA (unknown origin) assessed as DNA intercalation
# Type: nucleic-acid assay
# Conditions: Homo sapiens
row,Activity,SMILES
1,Active,O=C1c2c(O)ccc(O)c2C(=O)c2c(NCCNCCO)ccc(NCCNCCO)c21
2,inactive,Cc1c[nH]c(CNC(=O)c2ccc(-c3nc4ccc5[nH]ncc5c4c4c3CCCC4)cc2)n1

# Biological target: T1, Serine/threonine-protein kinase haspin (Homo sapiens)
# Assay: Inhibition of haspin in human MOLM-14 cells assessed as reduction in histone H3 phosphorylation at Thr3 at 20 nM incubated for 24 hrs by immunoblotting analysis
# Conditions: not given
row,inhibition,SMILES
1,inactive,CCc1nc(C(N)=O)c(Nc2ccc(N3CCC(N4CCN(C)CC4)CC3)c(OC)c2)nc1NC1CCOCC1 [GILTERITINIB]
2,Active,Cc1c[nH]c(CNC(=O)c2ccc(-c3nc4ccc5[nH]ncc5c4c4c3CCCC4)cc2)n1
